Test results published in ChEMBL document CHEMBL1145162, “6-aryl-8H-indeno[1,2-d]thiazol-2-ylamines: A1 adenosine receptor agonist allosteric enhancers having improved potency” (J Med Chem, 2005).

Columns and labels:
[1] = target: T1, Adenosine receptor A3 (Homo sapiens) (UniProt P0DMS8); test: In vitro allosteric enhancer (AE) activity for adenosine A3 receptor at 50 uM
T1 sequence (whole entry): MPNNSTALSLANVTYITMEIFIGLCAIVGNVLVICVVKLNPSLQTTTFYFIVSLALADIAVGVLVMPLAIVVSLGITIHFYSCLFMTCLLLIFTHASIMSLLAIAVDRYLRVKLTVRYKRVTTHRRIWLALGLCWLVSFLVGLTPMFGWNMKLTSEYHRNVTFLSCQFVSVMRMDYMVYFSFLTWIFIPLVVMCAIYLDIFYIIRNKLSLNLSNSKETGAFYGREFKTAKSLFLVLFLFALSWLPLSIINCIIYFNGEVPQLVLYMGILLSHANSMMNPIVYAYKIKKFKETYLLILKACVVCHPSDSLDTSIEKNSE

[2] = target: Adenosine receptor A2a (Homo sapiens) (UniProt P29274); test: In vitro allosteric enhancer (AE) activity for adenosine A2A receptor at 50 uM
[3] = target: T2, Adenosine receptor A1 (Homo sapiens, UniProt P30542); test: Antagonist activity against adenosine A1 receptor; type: functional; design: concentration or dose not given beside the values
T2 sequence (P30542 whole entry): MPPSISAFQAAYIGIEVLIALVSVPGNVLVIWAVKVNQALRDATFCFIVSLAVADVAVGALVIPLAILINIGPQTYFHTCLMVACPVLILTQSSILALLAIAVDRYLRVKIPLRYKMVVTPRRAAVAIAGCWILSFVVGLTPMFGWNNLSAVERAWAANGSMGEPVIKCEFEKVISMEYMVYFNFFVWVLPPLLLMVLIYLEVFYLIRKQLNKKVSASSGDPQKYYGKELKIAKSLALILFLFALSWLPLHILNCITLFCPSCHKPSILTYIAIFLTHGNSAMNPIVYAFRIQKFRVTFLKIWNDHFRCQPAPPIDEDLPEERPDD
Procedure, shortened: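 Equilibrium binding on CHO-K1 hA1AR membranes (15 μg) in 10 mM HEPES pH 7.4, 1 mM EDTA, 1 U/mL adenosine deaminase, 4 nM [3H]CPX. Mixed with an equal volume of 200 μM enhancer in HEPES–10% DMSO; 200 μM NECA for nonspecific binding. Incubated 3 h at room temperature, then filtered.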

[4] = target: T3, Adenosine receptor A1 (Homo sapiens) (UniProt P30542); test: Allosteric enhancer (AE) activity against human adenosine A1 receptor at 50 uM
T3 sequence (whole entry): T2 sequence (P30542 whole entry)
Procedure, shortened: (§1)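 Single-point screen on membranes from CHO-K1 cells stably expressing hA1AR. Candidate enhancer was added at 50 μM final for 5 min. Dissociation was then started with 8-cyclopentyltheophylline plus GTPγS and run 10 min. Score = % specific agonist binding remaining; two to three assays, each in triplicate.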

[5] = target: T3, Adenosine receptor A1 (Homo sapiens); test: In vitro allosteric enhancer (AE) activity for adenosine A1 receptor at 50 uM; procedure, shortened: as §1
[6] = target: T3, Adenosine receptor A1 (Homo sapiens); test: In vitro allosteric enhancer (AE) activity for adenosine A1 receptor maximal score from curve fitting
[7] = target: T3, Adenosine receptor A1 (Homo sapiens); test: Inhibition of human adenosine receptor A1 at 10 uM
Procedure, shortened: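 CHO-K1 hA1AR membranes at 0.5 mg/mL in 10 mM HEPES pH 7.4 with 1 mM EDTA, 1 U/mL adenosine deaminase, 5 mM MgCl2 and 2 nM [3H]CPX. Mixed 1:1 with buffer containing 20 μM enhancer. Equilibrium 3 h at room temperature; 100 μM NECA defined nonspecific binding. Inhibition expressed relative to control specific binding; duplicate assays.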

[8] = target: T4, Adenosine receptor A1 (Rattus norvegicus) (UniProt P25099); test: Allosteric enhancer (AE) activity against rat adenosine A1 receptor at 50 uM
T4 sequence (whole entry): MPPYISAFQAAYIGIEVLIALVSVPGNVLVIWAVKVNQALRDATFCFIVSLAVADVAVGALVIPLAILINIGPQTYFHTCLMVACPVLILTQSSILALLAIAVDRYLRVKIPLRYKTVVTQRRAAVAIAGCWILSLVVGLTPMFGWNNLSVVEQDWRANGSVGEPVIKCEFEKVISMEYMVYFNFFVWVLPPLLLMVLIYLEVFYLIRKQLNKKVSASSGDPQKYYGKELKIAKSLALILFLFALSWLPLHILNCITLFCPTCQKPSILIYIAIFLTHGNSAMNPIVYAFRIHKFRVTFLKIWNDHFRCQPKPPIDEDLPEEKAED

[9] = target: T1, Adenosine receptor A3 (Homo sapiens); test: Inhibition of human adenosine receptor A3 at 10 uM

Sequence of Adenosine receptor A2a (Homo sapiens) (P29274 whole entry): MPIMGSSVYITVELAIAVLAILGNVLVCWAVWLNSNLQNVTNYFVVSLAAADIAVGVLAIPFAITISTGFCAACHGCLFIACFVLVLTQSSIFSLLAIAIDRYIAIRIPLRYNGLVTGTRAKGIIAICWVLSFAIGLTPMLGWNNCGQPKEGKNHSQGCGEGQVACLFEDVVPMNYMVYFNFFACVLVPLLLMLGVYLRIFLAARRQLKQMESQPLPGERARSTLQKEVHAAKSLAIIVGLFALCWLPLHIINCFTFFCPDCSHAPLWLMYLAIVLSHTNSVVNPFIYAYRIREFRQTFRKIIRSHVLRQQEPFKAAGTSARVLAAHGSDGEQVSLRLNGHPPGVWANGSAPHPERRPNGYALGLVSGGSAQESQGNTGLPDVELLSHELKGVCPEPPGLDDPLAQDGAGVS

Inhibition [3]: 19.2%
inhibition [7]: 18.8%
inhibition [9]: 45%
Structure (SMILES): COc1ccc(-c2ccc3c(c2)Cc2sc(N)nc2-3)cc1OC
Alloste ic enhan er (AE) [1]: 10.1%
Alloste ic enhan er (AE) [2]: 0.2%
Alloste ic enhan er (AE) [4]: 83.9%
Alloste ic enhan er (AE) [5]: 82%
Allosteric enhancer (AE) [6]: 82.7%
Alloste ic enhan er (AE) [8]: 39.1%
